Shown are actives, neighbours in structure and some others; about 2.9% of the full set was active somewhere.
TRPC4 potent = positive allosteric modulators of TRPC4, primary screen, cell-based, mouse TRPC4beta, HEK293 mu-opioid, Fluo-4 calcium; B-score at 10 µM; DAMGO EC20, Fluo-4 Ca2+ flux; stronger effect = higher value; 310,000 tested, 0.42% active; AID 2227, 2009; Short transient receptor potential channel 4 (Mus musculus), Q9QUQ5;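 active = B-score of calcium response area above 5 SD of library B-scores, with initial fluorescence ratio within 5 SD of library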;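 note: B-score of integrated fluorescence ratio over time as area under calcium response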
TRPC4 act = activators of mouse TRPC4 channel, primary screen, Fluo4 calcium, HEK293 TRPC4beta/mu-opioid cells | Short transient receptor potential channel 4 (Mus musculus), Q9QUQ5 | Fluo4 calcium fluorescence; stronger effect = higher value | B-score at 10 µM | 310,000 tested, 0.49% active | AID 2237, 2010;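 active = B-score above 5 SD of library B-scores, and initial fluorescence ratio not above library mean plus 5 SD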;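 note: positive B-score marks a calcium rise read as TRPC4 activation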
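Assay system – TRPC4beta and mu-opioid receptor HEK293 stable cells · Measured by – Fluo4 fluorescence, kinetic · Schedule – dye loading 45 min room temperature, 110 s kinetic read · Read-out – B-scored integrated calcium fluorescence ratio · Controls – buffer and maximal DAMGO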
Kir21 inh = inhibitors of mouse Kir2.1 inward-rectifier potassium channel; B-score at 10 µM; HEK293-Kir2.1, FluxOR thallium flux fluorescence; stronger effect = lower value; 310,000 tested, 0.85% active; AID 1672, 2009;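 active = fluorescence ratio B-score at or below minus 3 SD of library scores, with starting-brightness B-score within 2 SD, cut at about -4.2 in these data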;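 note: channel flux triggered by added potassium and thallium sulfate stimulus; B-score of peak minus minimum fluorescence over baseline after thallium stimulus; more negative B-score means stronger Kir2.1 block with less thallium influx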
Target sequence (P35561 whole entry, looked up): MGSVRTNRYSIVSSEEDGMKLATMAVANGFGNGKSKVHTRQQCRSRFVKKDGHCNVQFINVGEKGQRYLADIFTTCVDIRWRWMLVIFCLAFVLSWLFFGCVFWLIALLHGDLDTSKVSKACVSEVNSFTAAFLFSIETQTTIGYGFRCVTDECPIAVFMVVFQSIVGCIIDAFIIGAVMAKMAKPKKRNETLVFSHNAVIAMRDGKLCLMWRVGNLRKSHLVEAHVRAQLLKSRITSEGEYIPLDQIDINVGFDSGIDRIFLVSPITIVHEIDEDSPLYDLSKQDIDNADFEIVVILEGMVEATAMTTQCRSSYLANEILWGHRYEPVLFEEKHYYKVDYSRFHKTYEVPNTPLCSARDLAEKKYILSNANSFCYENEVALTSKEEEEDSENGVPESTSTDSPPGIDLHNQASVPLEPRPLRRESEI
TRPC4 inh = inhibitors of mouse TRPC4 channel, primary screen, Fluo4 calcium, HEK293 TRPC4beta/mu-opioid cells; Short transient receptor potential channel 4 (Mus musculus), Q9QUQ5; B-score at 10 µM; DAMGO-evoked Fluo4 calcium flux; stronger effect = lower value; 300,000 tested, 0.39% active;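 active = B-score over 3 SD under the library average, no early fluorescence shift, positive overall ratio signal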
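material = TRPC4beta/mu-opioid receptor HEK293 cell line | probe or stimulus = sequential submaximal and maximal DAMGO stimulation | compound dosing = one concentration per compound | measured by = Fluo4 Ca2+ flux fluorescence | evaluation = integrated fluorescence ratio relative to baseline, converted to per-well B score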
TRPC6 activator = mouse TRPC6 channel activators, primary screen, cell-based, HEK293, membrane potential dye | Short transient receptor potential channel 6 (Mus musculus), Q61143 | HEK293-TRPC6 membrane potential dye fluorescence; stronger effect = higher value | B-score at 10 µM | 310,000 tested, 0.13% active | AID 2550, 2010;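 active = B-score of the integrated fluorescence ratio above library mean plus 3 SD, and starting fluorescence ratio within library mean plus 5 SD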;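 note: higher score means more depolarization so channel activation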
TRPC6 inh = mouse TRPC6 channel inhibitors, primary screen, cell-based, HEK293, membrane potential dye; Short transient receptor potential channel 6 (Mus musculus), Q61143; AID 2553, 2010; ACh-evoked depolarization; stronger effect = lower value; B-score at 10 µM; 310,000 tested, 1.1% active;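 active = B-score under library mean minus 3 SD, initial fluorescence not abnormally high, positive integrated signal ratio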;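 note: B-score derived from integrated fluorescence ratio over the kinetic read; more negative B-score means stronger inhibition of depolarization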
Starred values were filed as active, the others as inactive; i = inactive; . = not tested or not shown.

SMILES | TRPC4 potent | TRPC4 act | Kir21 inh | TRPC4 inh | TRPC6 activator | TRPC6 inh
Cc1ccccc1C(=O)N(Cc1cccs1)C1CCS(=O)(=O)C1 (stereo not given) | i | i | -1.4 | i | i | i
Cc1cccc(-n2nc(C)c3c(C(=O)O)cc(-c4cccs4)nc32)c1 | i | i | -0.27 | -6* | i | i
Clc1ccc(SCc2cn3ccccc3n2)cc1 | i | i | -1.3 | i | i | i
O=C(O)CCC(=O)N1N=C(c2ccc(Br)cc2)CC1c1cccc(Br)c1 (stereo not given) | i | i | 1.7 | i | i | i
COc1ccc(N2CCN(CC(=O)N3c4ccccc4CC3C)CC2)cc1 (stereo not given) | i | i | -0.6 | i | i | i
CN(C)c1ccc(NC(=O)C2C3C=CC(C3)C2C(=O)O)cc1 (stereo not given) | 21* | i | 0.84 | i | i | i
COc1cc(NC(C)CCc2ccccc2)cc(OC)c1OC (stereo not given) | i | i | -0.54 | i | i | i
COc1cc(/C=C2\CCC/C(=C\c3ccc(O)c(OC)c3)C2=O)ccc1O | i | i | 1 | -6* | i | i
O=C(C1Cc2ccccc2CN1C(=O)c1ccccc1)N1CCN(c2ccccc2)CC1 (stereo not given) | i | i | 0.02 | i | i | i
Cc1cccc(CN2CCCC(C(=O)N3CCc4ccccc4C3)C2)c1 (stereo not given) | i | 70* | -2.1 | i | i | i
Cc1cccc(Nc2c([N+](=O)[O-])c(=O)oc3ccccc23)c1 | i | i | 0.98 | i | i | i
Cc1cc(Nc2cccc(O)c2)c2ccccc2n1 | i | i | -2.2 | -5* | i | i
CC1CCN(c2nc(Cl)nc(Nc3ccc([N+](=O)[O-])cc3)n2)CC1 | 47* | i | -0.3 | i | i | i
Cc1ccc(SC(C)C(=O)Nc2ccccc2-c2ccccc2)cc1 (stereo not given) | i | i | -6.9* | i | i | i
CN(c1ccccc1)S(=O)(=O)c1ccc(NC(=O)c2nc(S(C)(=O)=O)ncc2Cl)cc1 | i | i | -4.5* | i | i | i
Cc1c(C(=O)Nc2ccc(S(=O)(=O)N(C)C3CCN(C)CC3)cc2)oc2c(Cl)cccc12 | i | i | -5* | i | i | i
Cc1cccc(Nc2nc(NCCCN3CCOCC3)nc(N)c2[N+](=O)[O-])c1 | i | i | -0.48 | -6* | i | i
Cc1ccc(C(=O)C2CCN(CC(=O)Nc3ccccc3C)CC2)cc1 | i | i | -0.99 | i | i | i
CC12CC3CC(C)(C1)CC(C(=O)N1CCCC1)(C3)C2 | i | i | -0.67 | -6* | i | i
COc1cc(OC)cc(C(=O)NCCCN2CCN(CCCNC(=O)c3cc(OC)cc(OC)c3)CC2)c1 | i | 119* | -1.1 | i | i | i
COc1ccc(OC)c(S(=O)(=O)Nc2ccccc2SC)c1 | i | i | -4.6* | i | i | i
CC(C)(CO)NC(=S)NCc1ccco1 | i | i | 3 | i | i | i
Clc1ccc(Oc2nc3c(Cl)cccc3s2)cc1Cl | i | i | -1.3 | i | i | i
COc1cc(CN2CCN(Cc3ccc(SC)cc3)CC2)cc(OC)c1O | i | i | 0.19 | i | i | i
O=c1c2ccc(Cl)cc2nc(-c2cccc(C(F)(F)F)c2)n1O | i | 51* | -1.3 | i | i | i
COc1ccccc1N1CCN(CC(C)N(C(=O)C2CCCCC2)c2ccccn2)CC1 (stereo not given) | i | i | 2.6 | -6* | i | i
CC(C)[C@@H]1CC[C@@H](C)c2c(-c3ccccc3)n[nH]c21 | 10* | i | 0.9 | i | i | i
CN(C)c1ccc(/C=C/C=C2/SC(=S)N(c3ccccc3)C2=O)cc1 | i | i | -0.65 | . | i | i
Cc1cccc(C)c1NC(=O)c1sccc1SCC#N | i | i | -0.3 | i | i | i

Screening results deposited in PubChem BioAssay by Johns Hopkins Ion Channel Center.
